TAAR1 antagonist: human TAAR1 antagonists, primary screen, Fluo-8 calcium fluorescence, CHO RD-HGA16 cells; antagonist; 360,000 compounds, 1.5% hits; Trace amine-associated receptor 1 (Homo sapiens), Q96RJ0; inhibition, % at 3 µM;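 active = inhibition above a per-plate cutoff, the mean inhibition of test compounds on that plate plus 3 SD, cut at about 49% in these data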;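 also: 0% = DMSO plus EC80 beta-PEA response and 100% = DMSO alone without agonist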
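Test system – hTAAR1-expressing CHO RD-HGA16 cells, Gα16-coupled · Reagent – β-PEA at EC80 concentration, post-compound challenge · Compound dosing – 3 µM, single point · Timing – 140 s kinetic read after compound, 140 s after agonist · Detection – Fluo-8 intracellular calcium dye fluorescence, real-time kinetic reads · Control set – DMSO and EC80 PEA controls · Repeats – n of 1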
OX1R antag-1: antagonists of human orexin 1 receptor (OX1R); 330,000 compounds, 1.8% hits; inhibition, % at 6.6 µM; Orexin/Hypocretin receptor type 1 (Homo sapiens), O43613; OX1R-expressing cells, FRET antagonist read-out; in the data active = inhibition mostly above about 38%, no sharp cut-off; inactive = mostly below about 40%;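 also: 0% = agonist challenge alone and 100% = reference antagonist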
Target sequence (O43613 whole entry, looked up): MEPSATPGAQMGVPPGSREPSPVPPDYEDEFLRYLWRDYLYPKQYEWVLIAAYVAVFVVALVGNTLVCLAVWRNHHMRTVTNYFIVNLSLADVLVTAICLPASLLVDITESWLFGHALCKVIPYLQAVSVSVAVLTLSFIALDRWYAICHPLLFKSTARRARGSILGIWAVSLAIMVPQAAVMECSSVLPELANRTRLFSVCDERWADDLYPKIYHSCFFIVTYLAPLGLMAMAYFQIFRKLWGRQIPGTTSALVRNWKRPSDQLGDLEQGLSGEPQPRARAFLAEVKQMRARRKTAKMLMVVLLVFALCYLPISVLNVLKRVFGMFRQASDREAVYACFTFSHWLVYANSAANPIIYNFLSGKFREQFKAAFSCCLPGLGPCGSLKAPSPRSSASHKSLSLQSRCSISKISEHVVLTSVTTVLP
TAAR1 agonist: human TAAR1 agonists, primary screen, Fluo-8 calcium fluorescence, CHO RD-HGA16 cells | 360,000 compounds, 0.99% hits | vehicle wells 0%, saturating PEA agonist 100% | AID 624467, 2012 | activation, % at 3 µM | Trace amine-associated receptor 1 (Homo sapiens), Q96RJ0;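 active = activation above the mean activation of all test compounds in the run plus 3 SD, cut at about 38% in these data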
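Assay system: CHO-derived RD-HGA16 cells with stable Gα16 and human TAAR1; timing: 17-24 h seeding, 75 min 37 °C dye, 30 min RT; read-out: % activation from peak over basal fluorescence ratio, DMSO-to-PEA scaled; measured by: kinetic Fluo-8 calcium fluorescence; benchmarks: low control DMSO, high control PEA (EC100); doses: 3 µM single concentration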
CHO parental Ca: ATP-evoked calcium signal inhibitors, parental CHO, primary screen, counter-screen for OX1R antagonist project, cell-based, fluorescence, Fluo-8 calcium dye. parental CHO-K1, ATP-induced calcium, Fluo-8 fluorescence. inhibition, % at 5.6 µM. AID 463079, 2010. 330,000 compounds, 0.63% hits;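 active = inhibition above that plate's mean sample inhibition plus 3 SD, cut at about 26% in these data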;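 also: 0% = ATP-challenged DMSO wells and 100% = DMSO wells without ATP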
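Material – parental CHO cells · Reagent – ATP stimulus · Compound – single nominal dose of 5.6 µM per compound · Detection – Fluo-8 fluorescence · Read-out basis – percent inhibition of calcium signal · Controls – ATP-challenged DMSO wells low, unchallenged DMSO wells high · Repeats – no replicates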
GPR7 antagonist: GPR7 receptor antagonists, primary screen, cell-based, fluorescence, single concentration | Neuropeptides B/W receptor type 1 (Homo sapiens), P48145 | GPR7-expressing cells, fluorescence antagonist assay | inhibition, % at 4.4 µM | 290,000 compounds, 1.1% hits; in the data active = inhibition above about 16%, passing the limit was not always enough;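 also: cells stimulated with the agonist NPW; 0% = agonist with vehicle and 100% = vehicle without agonist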
OX1R antag-2: OX1R (HCRTR1) antagonists, primary screen, fluorescence, CHO/OX1R cells, Fluo-8 calcium, orexin A | Orexin/Hypocretin receptor type 1 (Homo sapiens), O43613 | Fluo-8 calcium fluorescence | inhibition, % at 5 µM | 330,000 compounds, 0.43% hits | AID 434989, 2010;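 active = inhibition above its plate's threshold, mean inhibition of all tested compounds on the plate plus 3 SD, cut at about 37% in these data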;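 also: 0% = orexin A challenge wells and 100% = SB-334867-A antagonist wells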
Starred values were filed as active, the others as inactive; · = no result given. A selection: hits, their analogues and other compounds. The true share with any hit is near 4.6%.

SMILES	TAAR1 antagonist	OX1R antag-1	TAAR1 agonist	CHO parental Ca	GPR7 antagonist	OX1R antag-2
O=C(/C=C/c1cccc([N+](=O)[O-])c1)c1ccc([N+](=O)[O-])o1	68*	59	50*	5	·	9
COc1cc(/C=N/NC(=S)NC(C)C)ccc1OCC(=O)Nc1c(C)cc(C)cc1C	50*	7	7	-3	-8	-19
Cc1ccc(S(=O)(=O)/N=C2/NC(=O)/C(=C\c3ccccc3)S2)cc1	15	33*	-2	10	·	4
O=C1c2cccc3c([N+](=O)[O-])ccc(c23)C(=O)N1O	-40	21	-2	-2	17	-14
COc1cc(NC(=O)COc2cccc3c2OC(C)(C)C3)cc(OC)c1OC	59*	24	13	7	·	26
COc1ccc(C2CC(C)(c3ccc(OC)cc3OC)Nc3ccccc3N2)c(OC)c1 (stereo unspecified)	-4	41	0	71*	13	38*
CC(=O)Oc1ccc(C(=O)Nc2cccc(-c3nnc(-c4ccco4)o3)c2)cc1	35	10	18	-8	1	-18
COc1ccc(C2CC(=O)C(c3ccc(F)cc3)=CN2Cc2ccccc2)cc1 (stereo unspecified)	41	·	-1	·	·	·
COCCNC(=O)C(c1ccc(F)cc1)N(Cc1ccco1)C(=O)CCC(=O)Nc1ccccn1 (stereo unspecified)	-21	40	2	-15	-15	-11
COc1ccc(N2CCN(C(=O)c3ccc(NS(=O)(=O)c4cccc(F)c4)cc3)CC2)cc1	28	12	9	-7	-5	-10
Cc1cc(NC(=O)c2cc([N+](=O)[O-])cc([N+](=O)[O-])c2)no1	-29	57*	1	-9	-9	-22
CC1(C)c2[nH]c3ccccc3c2C[C@@H]2C(=O)N(Cc3ccccc3Cl)C(=O)N21	49*	10	13	-15	·	-10
COc1ccc(N2CCN(C(=O)C3CCN(C(=O)c4ccc([N+](=O)[O-])cc4)CC3)CC2)cc1	-7	51*	0	-2	-1	-5
CN1CCN(CCCNC(=O)c2ccc(/C=C3/Sc4ccccc4N(Cc4cccc(Cl)c4)C3=O)cc2)CC1	57*	·	36	·	-7	·
Cc1ccc(-c2csc(/C(C#N)=C(\O)CCl)n2)cc1	12	·	3	·	4	·
Clc1ccc(-c2nnnn2-c2ccc(Cl)cc2)cc1	-44	11	2	-9	-10	-10
CCOC(=O)c1nc2c(=O)n(C)c(=O)n(C)c2n(C)c1=O	-23	48*	2	-13	·	7
CCOC(=O)C1=CC[C@@H](c2ccccc2)C(C#N)(C#N)[C@H]1/C=C/c1ccccc1	41	·	0	·	·	·
CN(C)S(=O)(=O)c1cccc(COC(=O)c2cccnc2Cl)c1	-8	38	8	10	6	17
C[C@H](NC(=O)C[C@@H]1CC[C@H]2[C@@H](COC[C@H](O)CN2Cc2ccc(C(F)(F)F)cc2)O1)c1ccccc1	-17	·	4	·	·	·
Cc1n[nH]c2ccc([N+](=O)[O-])cc2c1=O	-1	·	1	·	·	·
CCN(CC)c1nc(C=Cc2ccc(N(C)C)cc2)c2nccnc2n1	62*	·	61*	·	·	·
O=C(COC(=O)c1cc(S(=O)(=O)Nc2ccccc2Cl)ccc1O)Nc1ccc(F)c(F)c1F	10	34*	5	-6	·	16
COc1ccc([N+](=O)[O-])cc1NC(=O)CSc1ccc2ccccc2c1	21	61*	1	24	1	-3
O=c1[nH]c(-[n+]2ccccc2)c(/C=N/N=C(\[O-])c2ccccc2)s1	-50	41*	4	-6	-8	-10
SMILES	TAAR1 antagonist	OX1R antag-1	TAAR1 agonist	CHO parental Ca	GPR7 antagonist	OX1R antag-2
CCOc1ccc(S(=O)(=O)N(C)CCO)cc1-c1nc2c(C(C)(C)C)nn(C)c2c(=O)[nH]1	7	14	15	-16	3	-14
O=C(Nc1nnc(C2CC2)s1)c1ccc(Cl)c(S(=O)(=O)N2CCc3ccccc3C2)c1	57*	30	10	0	-5	10
COCCNC(=O)C(c1ccc(F)cc1)N(Cc1ccco1)C(=O)CCC(=O)Nc1nccs1 (stereo unspecified)	4	60*	0	-13	-12	26
CC(=O)Nc1ccc(S(=O)(=O)NNC(=O)c2ccc([N+](=O)[O-])cc2)cc1	-6	19	-1	-9	-9	-15
CN1C(=O)c2ccc(C(=O)Nc3ccccc3O)cc2C1=O	12	41*	1	-1	-8	-7
CCCCNC(=S)N(C)/N=C/c1ccc(OCC(=O)Nc2c(C)cc(C)cc2C)c(OC)c1	35	21	5	-29	-8	-48
COCCCN1C(=O)c2ccc(C(=O)OCC(=O)N3CCN(c4ccccc4)CC3)cc2C1=O	-30	46*	3	-3	·	2
c1ccc(Nc2nc(-c3ccccn3)cs2)cc1	-3	77*	6	-24	-1	-15
NC(=O)c1c(NC(=O)c2ccccc2F)sc2c1CCCC2	-4	74*	-1	-12	3	-17
O=C(OCc1cc(=O)n2c(n1)sc1ccccc12)c1ccc(O)cc1O	-8	63*	0	-17	-3	-2
CC1CCN(C(=O)c2ncn3c2C(=O)NC[C@H]3C)CC1	-10	·	1	·	·	·
CCn1c(/C=C2\C(=O)N(C)c3ccccc32)nc2ccccc2c1=O	6	20	9	-13	-4	-31
O=C(CSc1nc2ccc([N+](=O)[O-])cc2[nH]1)c1ccc2ccccc2c1	52*	34	7	1	-14	-19
CCOC(=O)N[C@@H](Cc1cccnc1)C(=O)N1CCC[C@H]1C(=O)NC1CCCC1	-12	·	3	·	·	·
N#CCCN(C(=O)CSc1ncccn1)c1ccc2c(c1)OCCO2	10	1	-1	-13	·	-4
CC(C)(C)[C@@H]1COC(=O)[C@H](Cc2ccc(F)cc2)CC/C=C\C[C@H](CC(=O)N(CCO)Cc2ccccc2)C(=O)N1	56*	30	36	-3	·	11
Cc1cccc(C)c1OCC(=O)NNC(=S)NC(=O)C1CC1	19	23	48*	-8	-12	-10
CC(=O)c1ccc(N2CCN(S(=O)(=O)c3ccc4c(c3)CC(=O)N4)CC2)cc1	-22	6	2	11	-6	-9
COc1ccc(CNC(=O)c2sc(=O)n(Cc3ccc(C)cc3)c2C)cc1	31	·	6	·	·	·
CCN1/C(=C/C(C)=C/c2sc3ccccc3[n+]2CC)Sc2ccccc21	32	63*	17	87*	2	95*
CCOCC(O)CNc1ccccc1 (stereo unspecified)	-15	0	4	0	-10	14
O=C(Nc1cccc(-c2nnc(-c3ccco3)o2)c1)c1ccccc1	36	34	9	-24	-4	-35
